ChEMBL document CHEMBL1138849, “5-substituted tetrazoles as bioisosteres of carboxylic acids. Bioisosterism and mechanistic studies on glutathione reductase inhibitors as antimalarials” (J Med Chem, 2004)
pIC50, pKi: −log10 of the molar value. Several values for one entry are separate records, joined by “and”; a condition that tells them apart may be missing. Equal values may be shown once.

Legend:
[1] = test system: Plasmodium falciparum; experiment: Inhibitory concentration against Plasmodium falciparum […]; format: functional, organism-based; settings: FcB1/Columbia
[2] = biological target: T1, Glutathione reductase, mitochondrial (Homo sapiens, UniProt P00390); experiment: Inhibitory concentration against human glutathione reductase
T1 sequence (P00390 whole entry): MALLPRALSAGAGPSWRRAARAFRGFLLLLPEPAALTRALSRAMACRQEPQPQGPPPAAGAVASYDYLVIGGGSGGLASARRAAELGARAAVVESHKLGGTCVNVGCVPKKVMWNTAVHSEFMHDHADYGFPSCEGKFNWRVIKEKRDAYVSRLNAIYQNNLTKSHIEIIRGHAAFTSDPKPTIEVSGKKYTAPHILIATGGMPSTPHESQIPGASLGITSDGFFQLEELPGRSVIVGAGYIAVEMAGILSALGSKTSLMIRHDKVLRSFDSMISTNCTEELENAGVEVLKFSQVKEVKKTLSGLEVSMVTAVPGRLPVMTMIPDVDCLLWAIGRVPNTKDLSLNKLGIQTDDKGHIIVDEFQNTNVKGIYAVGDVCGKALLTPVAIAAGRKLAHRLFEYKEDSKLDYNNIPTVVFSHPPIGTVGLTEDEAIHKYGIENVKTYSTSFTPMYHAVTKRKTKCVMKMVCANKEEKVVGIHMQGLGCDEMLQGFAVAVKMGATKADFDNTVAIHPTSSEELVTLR
Procedure, shortened: (§1)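 Recombinant GR (human or P. falciparum) in 100 mM potassium phosphate pH 7.0, 200 mM KCl, 100 μM NADPH, 1 mM GSSG, with 1% final DMSO. Started with 8 milliunits of enzyme. Initial rates of NADPH oxidation read at 340 nm. […] A second set of standard assays used 200 μM GSSG.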

[3] = biological target: T1, Glutathione reductase, mitochondrial; experiment: Inhibitory concentration against human glutathione reductase in the presence of 200 uM exogenous NADP
[4] = biological target: Glutathione reductase (Plasmodium falciparum 3D7, UniProt O15770); experiment: Inhibitory concentration against Plasmodium falciparum glutathione reductase; procedure, shortened: as §1
[5] = biological target: Glutathione reductase (Plasmodium falciparum) (UniProt Q94655); experiment: Inhibitory concentration against Plasmodium falciparum glutathione reductase
[6] = biological target: T1, Glutathione reductase, mitochondrial; experiment: Inhibitory concentration against human glutathione reductase in the absence of glucose-6-phosphate dehydrogenase (G6PDH); procedure, shortened: as §1
[7] = biological target: T1, Glutathione reductase, mitochondrial; experiment: Inhibitory concentration against human glutathione reductase (In presence of NADPH)
[8] = biological target: T1, Glutathione reductase, mitochondrial; experiment: Inhibitory concentration against human glutathione reductase (In presence of glutathione disulfide)

Sequence of Glutathione reductase (Plasmodium falciparum) (Q94655 whole entry, looked up): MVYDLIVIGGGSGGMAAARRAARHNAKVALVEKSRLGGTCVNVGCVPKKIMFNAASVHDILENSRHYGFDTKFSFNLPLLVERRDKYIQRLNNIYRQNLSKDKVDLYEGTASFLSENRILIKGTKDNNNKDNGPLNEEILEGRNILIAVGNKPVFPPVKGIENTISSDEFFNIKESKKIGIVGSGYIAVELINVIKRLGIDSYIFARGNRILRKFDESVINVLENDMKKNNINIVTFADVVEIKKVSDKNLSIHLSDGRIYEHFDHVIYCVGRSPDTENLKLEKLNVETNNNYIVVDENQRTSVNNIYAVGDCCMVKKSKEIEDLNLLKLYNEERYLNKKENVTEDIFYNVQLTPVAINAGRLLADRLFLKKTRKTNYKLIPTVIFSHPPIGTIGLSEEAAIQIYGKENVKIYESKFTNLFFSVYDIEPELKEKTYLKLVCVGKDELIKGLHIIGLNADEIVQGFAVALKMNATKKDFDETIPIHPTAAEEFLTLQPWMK

| pIC50 [1] | pIC50 [2] | pIC50 [4] | Compound | other results |
| --- | --- | --- | --- | --- |
| 5.40 |  |  | CC1=C(CCCCC(=O)O)C(=O)c2ccccc2C1=O |  |
| 5.46 | 5.49 | 5.35 | CC1=C(CCCCCC(=O)O)C(=O)c2ccccc2C1=O | pIC50 [3]: 5.57; pKi [4]: 5.44; pKi [5]: 5.43; pIC50 [6]: 5.57 and 5.74 |
| 5.85 | 4.57 | 4.97 | CC1=C(CCCCc2nnnn2CCC#N)C(=O)c2ccccc2C1=O |  |
| 4.90 |  |  | CC1=C(CCCCCC(=O)OCCN(C)C)C(=O)c2ccccc2C1=O |  |
| 5.74 |  |  | CC1=C(CCCC(=O)NCCC#N)C(=O)c2ccccc2C1=O |  |
| 6.00 |  |  | CC1=C(CCCCCC(=O)NCCC#N)C(=O)c2ccccc2C1=O |  |
| 5.82 | 4.64 | 4.24 | CC1=C(CCCCC(=O)NCCC#N)C(=O)c2ccccc2C1=O |  |
| 6.05 |  |  | CC1=C(CCCc2nnnn2CCC#N)C(=O)c2ccccc2C1=O |  |
| 5.96 |  |  | CC1=C(CCCCCc2nnnn2CCC#N)C(=O)c2ccccc2C1=O |  |
|  |  |  | CC1=CC(=O)c2ccccc2C1=O [MENADIONE] | pKi [7]: 4.79; pKi [8]: 4.92 |
|  | 4.80 | 5.19 | CN(C)c1ccc2nc3ccc(=[N+](C)C)cc-3sc2c1 [METHYLENE BLUE ANHYDROUS] |  |
